We go through 21 molecules from ChEMBL document CHEMBL2396638, “Structure-activity relationship studies and sleep-promoting activity of novel 1-chloro-5,6,7,8-tetrahydroimidazo[1,5-a]pyrazine derivatives as dual orexin receptor antagonists. Part 2” (Bioorg Med Chem Lett, 2013).

Data set [1] has as its target T1, Orexin/Hypocretin receptor type 1 (Homo sapiens, UniProt O43613).
T1 sequence (O43613 whole entry): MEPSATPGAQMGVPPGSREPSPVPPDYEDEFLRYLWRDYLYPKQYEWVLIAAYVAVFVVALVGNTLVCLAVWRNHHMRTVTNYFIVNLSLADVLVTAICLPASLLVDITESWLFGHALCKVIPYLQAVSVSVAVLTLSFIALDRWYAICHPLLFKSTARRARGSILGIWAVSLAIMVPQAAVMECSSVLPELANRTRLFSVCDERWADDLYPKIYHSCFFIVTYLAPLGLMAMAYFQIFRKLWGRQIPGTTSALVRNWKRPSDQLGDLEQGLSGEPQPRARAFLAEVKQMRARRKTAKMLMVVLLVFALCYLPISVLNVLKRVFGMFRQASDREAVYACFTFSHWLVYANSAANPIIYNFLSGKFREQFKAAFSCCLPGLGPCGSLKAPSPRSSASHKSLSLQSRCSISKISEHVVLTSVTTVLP
Nature of the data set: Antagonist activity at human OX1R expressed in CHO cells assessed as inhibition of calcium mobilization by FLIPR assay. Format: functional, cell-based. A general note: A change in cytosolic calcium serves as a functional read-out for many receptors and channels.

Data set [2] in a line: Ratio of drug level from brain to plasma in Wistar rat at 100 mg/kg, po after 3 hrs. Format: ADME, organism-based. Details: dose 100 mg/kg, route oral. The conditions noted are these: read-out: BPR. The essentials:
(§1)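 Male Wistar rats on 12 h light/dark cycle dosed orally at 100 mg/kg in PEG-400. Plasma and brain collected from the same animal at 3 h (±5 min). Blood drawn from caudal vena cava into EDTA and centrifuged for plasma. Brain taken after cardiac perfusion with 0.9% NaCl and homogenized in one volume cold phosphate buffer pH 7.4.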

Data set [3] can be described thus: Plasma concentration in Wistar rat at 100 mg/kg, po after 3 hrs. It is filed as ADME, organism-based. Details: dose 100 mg/kg, route oral. The essentials:
as §1

Data set [4] can be described thus: Drug uptake in Wistar rat brain at 100 mg/kg, po after 3 hrs. Format: ADME, organism-based. Details: dose 100 mg/kg, route oral. To be noted: read-out: Drug uptake. The essentials: as §1
In the next data set the target is T2, Orexin receptor type 2 (Homo sapiens, UniProt O43614).
T2 sequence (O43614 whole entry): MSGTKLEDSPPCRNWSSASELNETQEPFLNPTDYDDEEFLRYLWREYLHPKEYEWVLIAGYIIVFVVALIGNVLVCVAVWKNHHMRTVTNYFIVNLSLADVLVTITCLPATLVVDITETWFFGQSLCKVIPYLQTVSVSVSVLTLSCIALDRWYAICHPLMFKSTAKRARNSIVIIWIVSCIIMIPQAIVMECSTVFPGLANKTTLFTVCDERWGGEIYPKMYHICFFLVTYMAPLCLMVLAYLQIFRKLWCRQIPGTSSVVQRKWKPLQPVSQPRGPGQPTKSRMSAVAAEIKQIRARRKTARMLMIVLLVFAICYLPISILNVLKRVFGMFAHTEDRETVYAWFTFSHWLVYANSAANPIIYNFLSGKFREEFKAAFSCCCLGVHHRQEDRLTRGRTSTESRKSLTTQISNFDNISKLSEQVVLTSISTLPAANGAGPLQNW
Nature of the data set: Antagonist activity at human OX2R expressed in CHO cells assessed as inhibition of calcium mobilization by FLIPR assay. It is filed as functional, cell-based. In outline: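 CHO cells stably expressing human OX2R, loaded with fluo-3 AM calcium dye at 37 °C in 5% CO2, then washed. Antagonist added at varying concentrations before an approximate EC80 of orexin A. Ca2+ mobilization read by FLIPR; IC50 taken as concentration inhibiting 50% of the orexin A-induced calcium response.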

Data set [5] deals with Rattus norvegicus. Nature of the data set: Sleep-promoting activity in Wistar rat electroencephalographic model assessed as increase in time spent in rapid eye movement sleep at 100 mg/kg, po measured over 12 hrs relative to vehicle-treated control. Format: functional. In outline: (§2)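 Freely moving adult male Wistar rats carrying radiotelemetric implants recording EEG, EMG and locomotor activity in the home cage. Oral dose of 100 mg/kg in 100% PEG-400 given at the start of the dark phase. Crossover design with 12 or 16 rats per group and at least 4-day washout. Read-outs over the 12 h night versus vehicle; means ± SEM, paired t-test.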

For data set [6], the system named is Rattus norvegicus. Nature of the data set: Sleep-promoting activity in Wistar rat electroencephalographic model assessed as time spent in non-rapid eye movement sleep at 100 mg/kg, po measured over 12 hrs relative to total sleep time (reference value: 85.4 to 87.3%). It is filed as functional. In outline:
as §2

For data set [7], the system named is Rattus norvegicus. Nature of the data set: Sleep-promoting activity in Wistar rat electroencephalographic model assessed as time spent in rapid eye movement sleep at 100 mg/kg, po measured over 12 hrs relative to total sleep time (reference value: 12.7 to 14.6%). Format: functional. In outline:
as §2

Data set [8] has as its system Rattus norvegicus. Nature of the data set: Sleep-promoting activity in Wistar rat electroencephalographic model assessed as increase in time spent in non-rapid eye movement sleep at 100 mg/kg, po measured over 12 hrs relative to vehicle-treated control. It is filed as functional. In outline:
as §2

Data set [9] deals with Rattus norvegicus. Nature of the data set: Sleep-promoting activity in Wistar rat electroencephalographic model assessed as reduction of time spent in active wake at 100 mg/kg, po measured over 12 hrs relative to vehicle-treated control. Format: functional. Details: scale not given: the % may be the effect or the level left. In outline:
as §2

Data set [10] deals with Rattus norvegicus. Nature of the data set: Sleep-promoting activity in Wistar rat electroencephalographic model assessed as decrease in home cage activity at 100 mg/kg, po measured over 12 hrs relative to vehicle-treated control. Format: functional. Details: scale not given: the % may be the effect or the level left. The essentials:
as §2

In data set [11] the test system is MDR1 (human). Nature of the data set: Efflux ratio of apparent permeability […] to apical side in MDCK cells expressing human MDR1. Format: ADME, cell-based, Canis lupus familiaris. To be noted: dog.
Data set [12] has as its system MDR1 (human). Nature of the data set: Apparent permeability across basolateral to apical side in MDCK cells expressing human MDR1. The conditions noted are these: dog. It is filed as ADME, cell-based, Canis lupus familiaris.
The subject of data set [13] is MDR1 (human). Nature of the data set: Apparent permeability across apical to basolateral side in MDCK cells expressing human MDR1. Format: ADME, cell-based, Canis lupus familiaris. The conditions noted are these: dog.

With `CNC(=O)[C@@H](c1ccccc1)N1CCn2c(C3CC3)nc(Cl)c2[C@@H]1CCc1ccc(C(F)(F)F)cc1`, the IC50 in data set [1] is 30 nM.
For the molecule `CCc1nc(Cl)c2n1CCN([C@@H](C(=O)NC)c1ccccc1)[C@H]2CCc1ccc(C(F)(F)F)c(F)c1F`, the Kp at 3 h in data set [2] was found to be 0.1. The concentration at 3 h was found to be 6770 nM in data set [3] and 695 nM in data set [4]. Further, the IC50 at Orexin receptor type 2 turned out to be 14 nM; in data set [1] it was 17 nM.
As for `CCc1nc(Cl)c2n1CCN([C@@H](C(=O)NC)c1ccccc1)[C@H]2CCc1cc(F)c(C(F)(F)F)cc1F`, the figures for the IC50 (on Orexin receptor type 2; in [1]) were 17 nM and 32 nM, respectively.
The corresponding values for `CCc1nc(Cl)c2n1CCN([C@@H](C(=O)NC)c1ccccc1)[C@H]2CCc1cc(F)c(C(F)(F)F)c(F)c1` are 8 nM and 16 nM.
In the case of `CCc1nc(Cl)c2n1CCN([C@@H](C(=O)NC)c1ccccc1)[C@H]2CCc1ccc(F)c(F)c1F`, the Kp at 3 h in [2] amounted to 0.05. The results for the concentration at 3 h in data set [3] and in data set [4] were 387 nM and 18 nM, respectively. The IC50 on Orexin receptor type 2 stood at 5 nM; in data set [1], 30 nM.
Regarding `CCc1nc(Cl)c2n1CCN([C@@H](C(=O)NC)c1ccccc1)[C@H]2CCc1ccc(F)c(C(F)(F)F)c1`, the IC50 came out at 16 nM on Orexin receptor type 2 and 378 nM in [1].
Turning to `CCc1nc(Cl)c2n1CCN([C@@H](C(=O)NC)c1ccccc1)[C@H]2CCc1cccc(C(F)(F)F)c1F`, the Kp at 3 h in data set [2] is 0.07. Further, the figures for the concentration at 3 h in [3] and in [4] were 1860 nM and 136 nM, respectively. Also, the IC50 at Orexin receptor type 2 is 9 nM; in [1] it was 16 nM.
In the case of `CNC(=O)[C@@H](c1ccccc1)N1CCn2c(C3CC3)nc(Cl)c2[C@@H]1CCc1ccc(C(F)(F)F)c(F)c1`, in data set [2], the Kp at 3 h was found to be 0.07. For the same molecule, the concentration at 3 h in [3] was determined as 6800 nM; in data set [4] it was 450 nM. Moreover, the IC50 at Orexin receptor type 2 amounted to 10 nM; in [1], 53 nM.
On the same counts, the results for `CNC(=O)[C@@H](c1ccccc1)N1CCn2c(C3CC3)nc(Cl)c2[C@@H]1CCc1ccc(C(F)(F)F)cc1F` are 0.05, 6760 nM, 338 nM, 26 nM and 94 nM.
Turning to `CNC(=O)[C@@H](c1ccccc1)N1CCn2c(C3CC3)nc(Cl)c2[C@@H]1CCc1ccc(OC(F)F)c(F)c1`, the IC50 was found to be 2 nM on Orexin receptor type 2 and 170 nM in data set [1].
On the same counts, the results for `CCc1nc(Cl)c2n1CCN([C@@H](C(=O)NC)c1ccccc1)[C@H]2CCc1cccc(C(F)(F)F)c1` are 10 nM and 72 nM.
Regarding `CCc1nc(Cl)c2n1CCN([C@@H](C(=O)NC)c1ccccc1)[C@H]2COc1ccc(C(F)(F)F)cc1`, the half-maximal inhibitory concentration (IC50) came to 9 nM at Orexin receptor type 2 and 431 nM in [1].
The corresponding values for `CCc1nc(Cl)c2n1CCN([C@@H](C(=O)NC)c1ccccc1)[C@H]2COc1cccc(C(F)(F)F)c1` are 4 nM and 312 nM.
The corresponding values for `CCc1nc(Cl)c2n1CCN([C@@H](C(=O)NC)c1ccccc1)[C@H]2CCc1ccc(C#N)cc1` are 16 nM and 3900 nM.
As for `CCc1nc(Cl)c2n1CCN([C@@H](C(=O)NC)c1ccccc1)[C@H]2CCc1ccc(OC(F)F)cc1`, the IC50 on Orexin receptor type 2 is 1 nM; in [1], 74 nM.
The corresponding values for `CCc1nc(Cl)c2n1CCN([C@@H](C(=O)NC)c1ccccc1)[C@H]2CCc1ccc(OC(F)(F)F)cc1` are 18 nM and 203 nM.
As to `CCc1nc(Cl)c2n1CCN([C@@H](C(=O)NC)c1ccccc1)[C@H]2CCc1ccc(C(F)(F)F)c(F)c1`, the Activity was found to be 9% in the data set on Rattus norvegicus [5]; 86.2% in the data set on Rattus norvegicus [6]; 13.8% in the data set on Rattus norvegicus [7]; 16% with Rattus norvegicus [8]; 13% in the data set with Rattus norvegicus [9]; 36% with Rattus norvegicus [10]. Further, the efflux ratio with MDR1 (human) [11] stood at 35. Further, the Papp B→A with MDR1 (human) [12] turned out to be 68.8 ×10⁻⁶ cm/s. For the same molecule, the apical-to-basolateral permeability (Papp A→B) in the data set with MDR1 (human) [13] turned out to be 1.98 ×10⁻⁶ cm/s. Further, the Kp at 3 h in data set [2] turned out to be 0.12. The results for the concentration at 3 h in data set [3] and in [4] were 9820 nM and 1220 nM, respectively. Besides, the IC50 was found to be 7 nM at Orexin receptor type 2 and 18 nM in data set [1].
As to `CCc1nc(Cl)c2n1CCN([C@@H](C(=O)NC)c1ccccc1)[C@@H]2CCc1ccc(C(F)(F)F)c(F)c1`, the IC50 at Orexin receptor type 2 turned out to be 227 nM; in data set [1], 547 nM.
As for `CCc1nc(Cl)c2n1CCN([C@@H](C(=O)NC)c1ccccc1)[C@H]2CCc1ccc(C(F)(F)F)c(Cl)c1`, in data set [2], the Kp at 3 h is 0.08. Further, the concentration at 3 h in [3] turned out to be 1600 nM; in data set [4], 128 nM. Further, the IC50 at Orexin receptor type 2 was 18 nM; in data set [1], 20 nM.
On the same counts, the results for `CCc1nc(Cl)c2n1CCN([C@@H](C(=O)NC)c1ccccc1)[C@H]2CCc1ccc(C(F)(F)F)cc1F` are 0.06, 6420 nM, 363 nM, 12 nM and 45 nM.
In the case of `CNC(=O)[C@@H](c1ccccc1)N1CCc2cc(OC)c(OC)cc2[C@@H]1CCc1ccc(C(F)(F)F)cc1` [ALMOREXANT], the Activity came out at 38% in the data set with Rattus norvegicus [5]; 85.8% in the data set on Rattus norvegicus [6]; 14.2% in the data set on Rattus norvegicus [7]; 20% with Rattus norvegicus [8]; 20% with Rattus norvegicus [9]; 43% in the data set on Rattus norvegicus [10].

The term IC50 denotes the concentration needed to halve the response being measured. The term efflux ratio denotes the permeability from basolateral to apical divided by that in the opposite direction, in the common usage. The Papp B→A is the apparent permeability from the basolateral to the apical side of a cell layer. By Papp A→B is commonly meant how fast a substance crosses the layer from the apical side.
